Results taken from ChEMBL document CHEMBL1932989, “Dibasic biphenyl H3 receptor antagonists: Steric tolerance for a lipophilic side chain” (Eur J Med Chem, 2012).
Active and inactive are the calls of the source. No cut-off for these calls is given here.

Key:
[1] = biological target: T1, Histamine H3 receptor (Homo sapiens, UniProt Q9Y5N1); test: Displacement of [3H]RAMHA from human histamine H3 receptor expressed in GPCR97 transfected human SK-N-MC cells; type: cell-based
In short: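 SK-N-MC cell membranes stably expressing human H3; 60 min at room temperature with 0.5 nM [3H]-(R)-α-methylhistamine, competitor 0.01 nM–10 μM. Filtration, two washes with ice-cold 50 mM Tris–HCl/5 mM EDTA. Nonspecific binding with 10 μM histamine. pIC50 from displacement curves converted to pKi by Cheng–Prusoff; means ± SEM.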

[2] = biological target: Histamine H4 receptor (Homo sapiens, UniProt Q9H3N8); test: Displacement of [3H]histamine from human histamine H4 receptor expressed in GPCR97 transfected human SK-N-MC cells; type: cell-based
In short: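 Membranes of SK-N-MC cells stably expressing human H4, 60 min at room temperature with 10 nM [3H]-histamine, competitor 0.01 nM–10 μM. Filtration with two ice-cold Tris–HCl/EDTA washes. 10 μM histamine defined nonspecific binding. pKi derived from pIC50 by Cheng–Prusoff.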

[3] = biological target: T1, Histamine H3 receptor; test: Antagonist activity at human histamine H3 receptor expressed in human SK-N-MC cells assessed as inhibition of (R)-alpha-methylhistamine-induced effect after 6 hrs by beta-galactosidase reporter gene assay; type: functional, cell-based
In short: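 SK-N-MC cells expressing human H3 receptor and a β-galactosidase reporter; compounds (1 nM–10 µM) added 10 min before (R)-α-methylhistamine (0.1–100 nM), forskolin 5 µM added 5 min after compound. Incubated 6 h at 37 °C, cells lysed, chlorophenol red β-D-galactopyranoside colour read at 570 nm. Response as % agonist maximum; pKB by Furchgott equation, or pD2' by Van Rossum for non-surmountable antagonism; mean ± SEM.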

[4] = biological target: Histamine H2 receptor (Cavia porcellus) (UniProt P47747); test: Antagonist activity at histamine H2 receptor in guinea pig spontaneously beating isolated atria assessed as changes in rate of spontaneous beating at 1 uM by cardiotachograph analysis
[5] = biological target: Histamine H3 receptor (Rattus norvegicus, UniProt Q9QYN8); test: Displacement of [3H]RAMHA from rat histamine H3 receptor in rat cerebral cortex membranes; type: cell membranes, Membrane
In short: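 Rat brain membranes (Kilpatrick method) incubated 45 min with 0.5 nM [3H]-(R)-α-methylhistamine and compound (0.03 nM–10 μM) in 50 mM Tris–HCl pH 7.4, 50 mM NaCl, 0.5 mM EDTA. Vacuum filtration, two ice-cold buffer rinses. Nonspecific binding with 10 μM thioperamide. pIC50 converted to pKi via Cheng–Prusoff; means ± SEM.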

[6] = biological target: Histamine H1 receptor (Cavia porcellus) (UniProt P31389); test: Antagonist activity at histamine H1 receptor in guinea pig longitudinally mounted ileum assessed as […] up to 10 uM […]; type: functional, tissue-based
[7] = biological target: Neuronal acetylcholine receptor subunit alpha-7 (Homo sapiens) (UniProt P36544); test: Displacement of [125I]alpha-bungarotoxin from human alpha7 nicotinic receptor at 1 uM by scintillation counting
In short: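 Membrane homogenates bearing human α7 nicotinic receptor (20 µg protein) incubated 120 min at 37 °C with 0.05 nM [125I]α-bungarotoxin in 50 mM K2HPO4/KH2PO4 pH 7.4, 10 mM MgCl2, 0.1% BSA. Nonspecific binding with 1 µM α-bungarotoxin. Filtration on PEI-soaked glass fibre, scintillation counting; % inhibition of specific binding, duplicate.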

[8] = biological target: Histamine H2 receptor (Cavia porcellus) (UniProt P47747); settings: Ileum

Histamine H2 receptor (Cavia porcellus), sequence (P47747 whole entry): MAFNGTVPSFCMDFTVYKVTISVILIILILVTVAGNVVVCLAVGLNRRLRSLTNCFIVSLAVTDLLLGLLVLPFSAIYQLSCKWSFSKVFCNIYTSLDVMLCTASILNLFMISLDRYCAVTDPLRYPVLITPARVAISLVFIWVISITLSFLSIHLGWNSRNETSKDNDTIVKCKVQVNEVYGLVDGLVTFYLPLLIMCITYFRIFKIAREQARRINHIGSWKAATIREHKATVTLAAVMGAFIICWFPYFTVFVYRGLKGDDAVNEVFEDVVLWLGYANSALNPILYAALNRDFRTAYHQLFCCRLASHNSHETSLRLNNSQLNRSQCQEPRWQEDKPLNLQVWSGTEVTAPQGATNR
Histamine H1 receptor (Cavia porcellus), sequence (P31389 whole entry): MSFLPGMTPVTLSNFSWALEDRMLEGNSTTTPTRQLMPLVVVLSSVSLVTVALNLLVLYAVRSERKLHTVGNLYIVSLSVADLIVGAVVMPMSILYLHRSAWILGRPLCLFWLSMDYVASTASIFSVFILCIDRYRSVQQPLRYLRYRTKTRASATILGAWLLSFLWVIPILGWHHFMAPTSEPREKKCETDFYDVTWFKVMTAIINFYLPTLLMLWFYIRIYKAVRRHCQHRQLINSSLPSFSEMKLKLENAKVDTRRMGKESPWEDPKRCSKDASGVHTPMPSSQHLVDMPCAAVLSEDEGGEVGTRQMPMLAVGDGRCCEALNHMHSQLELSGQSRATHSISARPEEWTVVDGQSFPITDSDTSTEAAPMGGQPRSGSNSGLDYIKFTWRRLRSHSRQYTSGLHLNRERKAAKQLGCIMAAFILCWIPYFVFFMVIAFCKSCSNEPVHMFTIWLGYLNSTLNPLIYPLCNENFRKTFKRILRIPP
T1 sequence (Q9Y5N1 whole entry): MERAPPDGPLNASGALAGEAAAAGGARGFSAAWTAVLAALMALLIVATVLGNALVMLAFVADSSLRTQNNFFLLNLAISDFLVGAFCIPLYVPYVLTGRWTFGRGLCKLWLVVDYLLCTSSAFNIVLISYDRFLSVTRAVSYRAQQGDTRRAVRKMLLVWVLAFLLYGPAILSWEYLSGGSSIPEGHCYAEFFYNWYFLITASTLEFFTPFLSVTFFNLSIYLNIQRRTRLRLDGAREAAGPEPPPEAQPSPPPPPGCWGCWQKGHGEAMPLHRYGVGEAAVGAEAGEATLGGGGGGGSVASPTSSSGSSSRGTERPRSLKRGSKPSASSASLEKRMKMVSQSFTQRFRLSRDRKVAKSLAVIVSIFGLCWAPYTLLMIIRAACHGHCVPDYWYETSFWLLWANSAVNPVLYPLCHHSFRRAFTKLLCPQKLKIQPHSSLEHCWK
Histamine H3 receptor (Rattus norvegicus, UniProt Q9QYN8), sequence (Q9QYN8 whole entry): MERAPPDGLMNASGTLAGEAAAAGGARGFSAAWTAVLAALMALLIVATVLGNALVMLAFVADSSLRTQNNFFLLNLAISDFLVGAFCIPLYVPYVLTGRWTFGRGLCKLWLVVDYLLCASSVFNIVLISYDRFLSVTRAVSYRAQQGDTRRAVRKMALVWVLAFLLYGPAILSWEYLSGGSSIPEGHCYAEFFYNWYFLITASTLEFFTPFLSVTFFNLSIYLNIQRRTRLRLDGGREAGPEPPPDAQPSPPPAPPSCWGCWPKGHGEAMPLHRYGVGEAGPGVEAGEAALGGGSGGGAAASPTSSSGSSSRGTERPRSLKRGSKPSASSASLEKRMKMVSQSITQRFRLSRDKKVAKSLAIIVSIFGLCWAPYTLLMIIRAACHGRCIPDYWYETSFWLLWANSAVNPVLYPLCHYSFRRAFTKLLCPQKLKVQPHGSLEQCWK
Histamine H4 receptor, sequence (Q9H3N8 whole entry): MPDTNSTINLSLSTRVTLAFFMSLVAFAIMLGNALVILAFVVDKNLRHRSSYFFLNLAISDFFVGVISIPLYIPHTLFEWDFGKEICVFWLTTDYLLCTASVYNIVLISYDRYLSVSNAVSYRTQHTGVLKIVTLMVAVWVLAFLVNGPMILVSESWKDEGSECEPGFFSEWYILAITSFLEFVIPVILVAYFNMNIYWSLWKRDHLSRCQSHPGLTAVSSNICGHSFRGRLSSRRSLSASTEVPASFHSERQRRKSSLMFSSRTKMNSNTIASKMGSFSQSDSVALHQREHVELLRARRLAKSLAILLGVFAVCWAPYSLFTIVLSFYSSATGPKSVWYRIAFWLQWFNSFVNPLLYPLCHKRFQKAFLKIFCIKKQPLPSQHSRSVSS
Neuronal acetylcholine receptor subunit alpha-7 (Homo sapiens), sequence (P36544 whole entry): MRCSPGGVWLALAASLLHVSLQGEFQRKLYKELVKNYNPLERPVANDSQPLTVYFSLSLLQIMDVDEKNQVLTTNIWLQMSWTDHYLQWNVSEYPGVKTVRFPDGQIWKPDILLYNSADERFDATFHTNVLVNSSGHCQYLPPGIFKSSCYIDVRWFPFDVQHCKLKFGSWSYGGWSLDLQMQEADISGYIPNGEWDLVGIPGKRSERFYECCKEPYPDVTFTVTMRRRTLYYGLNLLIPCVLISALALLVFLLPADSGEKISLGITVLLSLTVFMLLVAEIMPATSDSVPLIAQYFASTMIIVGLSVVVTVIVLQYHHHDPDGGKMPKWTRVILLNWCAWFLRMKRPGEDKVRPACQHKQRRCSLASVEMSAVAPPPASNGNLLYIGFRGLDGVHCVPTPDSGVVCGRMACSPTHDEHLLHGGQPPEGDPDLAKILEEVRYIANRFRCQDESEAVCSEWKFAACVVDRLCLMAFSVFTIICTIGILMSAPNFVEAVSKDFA

SMILES | Ki [1] [nM] | Ki [2] [nM] | pKb [3] | Activity [4] | Ki [5] [nM] | Activity [6] | inhibition [7] | pKb [8]
COc1ccc(OCCC[C@@H](c2ccc(-c3ccc(CN4CCCCC4)cc3)cc2)N2CCC[C@@H]2C)cc1 | 2.04 | ≥ 31600 | 8.71 | inactive | 2.09 | inactive |  | 
CCCC[C@@H](c1ccc(-c2ccc(CN3CCCCC3)cc2)cc1)N1CCC[C@H]1C | 2.34 | ≥ 31600 | 8.58 | inactive | 16.2 | inactive |  | 
CN(C)C(Cc1ccccc1)c1ccc(-c2ccc(CN3CCCCC3)cc2)cc1 (racemic) | 16.6 | ≥ 31600 | 7.56 | inactive | 30.2 | inactive |  | 
CCCCC(c1ccc(-c2ccc(C)cc2)cc1)N1CCCCC1 (racemic) | 13500 | ≥ 31600 |  | inactive | 43700 |  |  | 
C[C@H]1CCCN1[C@H](CCCOc1ccccc1)c1ccc(-c2ccc(CN3CCCCC3)cc2)cc1 | 0.513 | ≥ 31600 | 8.48 | inactive | 6.61 | inactive | inactive | 
CCCC[C@H](c1ccc(-c2ccc(CN3CCCCC3)cc2)cc1)N1CCC[C@H]1C | 2.45 | ≥ 31600 | 8.8 |  | 12.6 | inactive |  | 5.13
CCCCC(c1ccc(-c2ccc(CN3CCCCC3)cc2)cc1)N1CCCCC1 (racemic) | 1.29 | ≥ 31600 | 8.81 | inactive | 4.27 | inactive |  | 
CCCC[C@@H](c1ccc(-c2ccc(CN3CCCCC3)cc2)cc1)N1CCCC[C@@H]1C | 2.45 | ≥ 31600 | 8.94 | inactive | 26.3 | inactive |  | 
CCCC[C@H](c1ccc(-c2ccc(CN3CCCCC3)cc2)cc1)N1CCCC[C@@H]1C | 3.02 | ≥ 31600 | 8.91 | inactive | 26.3 | inactive |  | 
COc1ccc(OCCC[C@H](c2ccc(-c3ccc(CN4CCCCC4)cc3)cc2)N2CCC[C@@H]2C)cc1 | 1.26 | ≥ 31600 | 8.71 | inactive | 6.61 | inactive |  | 
C[C@@H]1CCCN1Cc1ccc(-c2ccc(CN3CCCCC3)cc2)cc1 | 1.48 | ≥ 31600 | 9.16 | inactive | 3.55 | inactive |  | 
C[C@@H]1CCCN1Cc1ccc(-c2ccc(C(Cc3ccccc3)N3CCCCC3)cc2)cc1 (mixture of isomers) | 5.62 | ≥ 31600 | 8.87 | inactive | 29.5 | inactive |  | 
CCCCCc1ccc(-c2ccc(CN3CCCCC3)cc2)cc1 | 12900 | ≥ 31600 |  | inactive | 60300 |  |  | 
C[C@H]1CCCN1[C@@H](CCCOc1ccccc1)c1ccc(-c2ccc(CN3CCCCC3)cc2)cc1 | 2.57 | ≥ 31600 | 9.15 | inactive | 4.68 | inactive |  | 
COCCC[C@@H](c1ccc(-c2ccc(CN3CCCCC3)cc2)cc1)N1CCC[C@@H]1C | 0.871 | ≥ 31600 | 10 | inactive | 1.78 | inactive |  | 
CCCC[C@H](c1ccc(-c2ccc(CN3CCCCC3)cc2)cc1)N1CCC[C@@H]1C | 1.55 | ≥ 31600 | 8.81 | inactive | 8.71 | inactive |  | 
c1cc(-c2ccc(CN3CCCCC3)cc2)ccc1CN1CCCCC1 |  |  | 8.77 |  |  |  |  | 
c1ccc(CC(c2ccc(-c3ccc(CN4CCCCC4)cc3)cc2)N2CCCCC2)cc1 (racemic) | 19.1 | ≥ 31600 | 8.3 | inactive | 112 | inactive |  | 
CCCC[C@@H](c1ccc(-c2ccc(CN3CCCCC3)cc2)cc1)N1CCC[C@@H]1C | 1.26 | ≥ 31600 | 8.37 | inactive | 1.41 | inactive |  | 
C[C@H]1CCCN1Cc1ccc(-c2ccc(CN3CCCCC3)cc2)cc1 | 0.661 | ≥ 31600 | 9.46 | inactive | 0.372 | inactive |  | 
COCCC[C@H](c1ccc(-c2ccc(CN3CCCCC3)cc2)cc1)N1CCC[C@@H]1C | 2 | ≥ 31600 | 9.64 | inactive | 1.48 | inactive |  | 
